Source: PubChem
Pf gamet viab: kills late stage P. falciparum gametocytes | inhibition, % at 10.9 µM | P. falciparum stage V gametocytes, ATP luminescence, 24 h | 0.065% of 150,000 active;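 active = inhibition above the mean plus 3 SD of compounds within the control limits, set per campaign, cut at about 38% in these data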;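 also: 0% = DMSO wells and 100% = medium only without gametocytes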
KCC2 mod: KCC2 (human) Cl- transport modulation | Q9H2X9 | KCC2 cells, thallium flux FluoZin-2 fluorescence | B-score of Tl+ flux slope (higher = more flux/activation; lower = inhibition) at 10 µM | 2.2% of 190,000 active;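 active = thallium flux slope and its plate-corrected score both differing from the plate sample mean at a set confidence after two filtering rounds, in either direction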;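 also: slope of fluorescence scaled to starting intensity during 10 to 20 s after thallium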
WT yeast gro inh: growth inhibition of WT yeast, mitochondrial fusion screen; mitochondrial fusion phenotypic screen, WT strain; inhibition, % at 10 µM; 2.1% of 190,000 active; AID 1362; in the data active = inhibition above about 58%; tested in S. cerevisiae
b-catenin transl: modulators of beta-catenin nuclear translocation; nuclear translocation activity, % at 5 µM; HeLa beta-catenin nuclear translocation, immunofluorescence imaging; 0.3% of 190,000 active;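 active = nuclear translocation activity above 50% at 5 µM, with a well cell count of 50 or more; inconclusive = wells under 50 cells across six images, flagged as toxic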;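 also: per-cell ratio of nuclear to cytoplasmic median beta-catenin stain intensity; plate controls were DMSO negative control for no effect and GSK-3 inhibitor IX positive control for full effect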
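Test system: human HeLa cells, endogenous beta-catenin. Times: 24 h compound exposure, 37°C. Measured by: beta-catenin immunofluorescence imaging with DAPI.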
MT stabilizer: stabilizes microtubules in HeLa cells | HeLa tubulin immunostaining HCS, 24 h; share of cells brighter than vehicle mean+2SD | % tubulin-high responders, % at 10 µM | 0.83% of 200,000 active | AID 2205;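 active = plate Z-score above 3 for both tubulin-high and condensed-nucleus cell shares, with cell loss under 80%, at 10 µM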;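 also: anti alpha tubulin signal scored within the nucleus-defined area of each cell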
KCC2 sec1: confirmation of human KCC2 transport modulators. AID 1713. normalised thallium flux (F/F0 slope) at 10 µM. HEK293-KCC2, thallium flux, FluoZin2 fluorescence; hits give high values. 15% of 3,700 active. shares compounds with KCC2 mod;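 active = thallium flux slope above the same plate's solvent-only control mean plus 3 SD; inconclusive = the two replicate wells disagree; inactive = no significant difference from solvent-only control wells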
KCC2 bumet counter: thallium flux despite bumetanide block in KCC2 cells, secondary assay 3. shares compounds with KCC2 mod. HEK293-KCC2 + bumetanide/ouabain, thallium flux FluoZin2; hits give high values. normalized thallium flux at 10 µM. 49% of 3,700 active. AID 1714;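 active = thallium entry rate above the same plate's blocked-transporter control wells by more than 3 SD; inconclusive = the two repeat wells disagree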;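 also: raw slope of fluorescence over initial fluorescence between 10 and 20 s after thallium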
KCC2 secondary2: KCC2 (human) modulation, second secondary assay; normalized thallium flux at 10 µM; 23% of 3,700 active; shares compounds with KCC2 mod; AID 1715; HEK293-KCC2, thallium flux FluoZin2 fluorescence; actives lie on both sides; F/F0 rise rate, 10–20 s post-thallium;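 active = thallium flux slope more than 3 SD above or below the plate's solvent-only control mean, mostly below; inconclusive = the two repeat wells disagreed; inactive = no significant shift from solvent-only controls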;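 also: raw slope with 0.1% DMSO as baseline and bumetanide as block control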
HEK counter1: parental HEK flux effect, counter-screen; shares compounds with KCC2 mod; HEK293 parental cells, thallium flux FluoZin2, ouabain; baseline-ratio fluorescence slope, 10–20 s after thallium; thallium flux rate (normalised fluorescence) at 10 µM; 46% of 3,700 active; AID 1716;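 active = thallium flux rate significantly above the same plate's solvent-only control wells, beyond their mean plus 3 SD; inconclusive = the two replicate wells gave conflicting results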
KCC2 retest ouab: confirmation of human KCC2 modulators with ouabain; shares compounds with KCC2 mod; HEK293-KCC2, thallium flux FluoZin2 fluorescence; bidirectional: low = inhibitor, high = activator; raw Tl+ flux slope (below DMSO = inhibition, above = activation) at 10 µM; 48% of 3,700 active;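 active = thallium flux slope beyond 3 SD from same-plate DMSO control mean in most replicates, usually higher, sometimes lower; inconclusive = repeat tests gave conflicting results; inactive = no significant difference from controls in most replicates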;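 also: slope of initial-normalized fluorescence between seconds 10 and 20 after thallium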
HEK counter2: counter-screen for KCC2 modulators: effect in parental HEK293 cells; shares compounds with KCC2 mod; thallium flux FluoZin-2 fluorescence slope; 33% of 3,700 active; thallium flux slope at 10 µM;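 active = thallium flux slope above the same plate's solvent-control mean plus 3 SD in both duplicate wells; inconclusive = duplicate wells that disagreed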;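 also: run without ouabain in cells lacking the KCC2 cotransporter; slope of fluorescence scaled to its starting value between 10 and 20 s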
Active calls of the source: *; i = inactive; ? = inconclusive; . = not tested or not shown. A selection: hits, their analogues and other compounds. The true share with any hit is near 4%.

SMILES	Pf gamet viab	KCC2 mod	WT yeast gro inh	b-catenin transl	MT stabilizer	KCC2 sec1	KCC2 bumet counter	KCC2 secondary2	HEK counter1	KCC2 retest ouab	HEK counter2
O=C(CSc1nnc(Cn2nnc(-c3ccccc3)n2)n1-c1ccccc1)Nc1ccccc1	.	-0.571	10.9	-1.2	1.9	.	.	.	.	.	.
Cc1ccc2c(Cl)cc(Cl)c(OCC(=O)NC(C)(C)C)c2n1	-16.9	6.88*	55.7	0.0	3.6	0.0103	0.0309*	0.0304	0.0175*	0.0322*	?
CCn1c(-c2ccc(C(C)(C)C)cc2)n[nH]c1=S	1.5	6.76*	20.9	1.9	3.8	?	0.0301*	0.0362	?	0.0318*	?
CC(C)CC(CC(C)C)=NNC(=O)c1ccc2c(c1)OCO2	.	3.94*	-6.2	-3.4	2.6	0.00609	0.0049	0.0289	0.00799	0.0177	0.0098
Cc1c(Cl)c([N+](=O)[O-])nn1CC(=O)NC(C)C1CC2CCC1C2 (stereo not given)	-16.8	-0.353	2.1	-0.5	1.8	.	.	.	.	.	.
O=C(Nc1ccc(OC(=O)c2ccco2)cc1)c1ccco1	12.9	.	25.6	-2.8	2.2	.	.	.	.	.	.
COc1ccc(-c2nn(-c3ccccc3)cc2C(=O)Nc2nccs2)cc1	-8.1	0.232	41.5	-0.9	18.3	.	.	.	.	.	.
COc1ccc(CCNC(=O)Cn2c(=O)n(-c3ccc(C)c(F)c3)c(=O)c3sccc32)cc1OC	0.7	-0.0256	15.5	-2.3	2.2	.	.	.	.	.	.
O=C(CCc1ccccc1)NNC(=S)NC(=O)c1ccccc1	.	9.95*	42.3	-2.5	3.6	0.0253*	0.061*	0.0371	0.0299*	0.0514*	0.0151*
Cc1cccc(N=C2NN=C(c3ccccc3F)CS2)c1C	7.8	10.7*	26.7	-0.9	3.7	0.0111	0.0126*	0.0371	0.0175*	0.0263*	?
COCCn1c(=S)[nH]c2ccc(N(C)C)cc2c1=O	-6.9	3.21*	8.2	1.1	4.7	0.00665	0.00828*	0.029	0.00951*	0.0187	0.0121*
COc1ccc(OC)c(-c2csc(NC(=O)c3ccc4c(c3)OCO4)n2)c1	1.2	6.7*	26.1	0.3	3.4	0.00998	0.00532	0.0327	0.00829	0.0196	0.0105
Cc1nn(C2CCS(=O)(=O)C2)c(Cl)c1/C=C/C(=O)OCC(=O)c1cc(C)n(-c2ccc(F)cc2)c1C (stereo not given)	-4.0	0.465	10.1	.	3.5	.	.	.	.	.	.
CCCCCNC(=O)C(C#N)c1nc2ccccc2nc1N1CCCC1 (stereo not given)	.	i	27.6	-4.5	1.8	.	.	.	.	.	.
CCOC(=O)c1sc(NC(=O)c2cccs2)cc1C	.	.	21.6	-4.2	3.8	.	.	.	.	.	.
Cc1cccc(C)c1NC(=O)CSc1nnc(Cn2nnc(-c3ccccc3)n2)n1-c1ccccc1	2.8	-5.31*	-10.7	2.5	1.2	0.00777	0.00568	0.032	0.00722	0.0223	0.0104
S=c1[nH]nc(-c2ccco2)n1/N=C/c1ccc(Cl)cc1	4.1	4.11*	41.6	-1.7	5.0	0.0148*	0.146*	0.0315	0.0534*	0.0737*	0.0131*
O=C(O)c1nc(-c2ccccc2)n(-c2cccc(C(F)(F)F)c2)n1	-11.6	0.314	-11.1	-1.4	2.9	.	.	.	.	.	.
Cc1ccc(C(C)C)c(OCc2n[nH]c(=S)o2)c1	-0.1	28.1*	13.1	-1.5	3.2	0.014	0.0432*	?	0.0343*	0.0347*	0.0339*
Cc1ccc(C(=O)CSc2nnc(-c3ccccc3N)n2C)cc1	5.1	-0.551	-10.0	-1.3	2.1	.	.	.	.	.	.
COc1ccc(-c2csc(NC(=S)NC(=O)c3ccco3)n2)cc1	-10.2	.	0.0	6.5	5.0	0.00712	0.0158*	0.0428*	0.0238*	0.0281*	0.0231*
COC(=O)C1=C(C(=O)OC)C(c2cc(Cl)ccc2O)c2sc(=O)[nH]c2S1 (stereo not given)	.	-4.44*	0.5	1.2	2.0	0.00747	0.00415	?	?	0.0138*	?
Cn1c(SCC(=O)c2cc(Cl)c(Cl)s2)nnc1-c1ccco1	1.7	-5.32*	.	0.6	.	0.00712	0.0301*	0.0323	0.0223*	0.0247	0.0168*
CC(NC(=O)c1ccnc(C(C)(C)C)c1)c1ccccc1 (stereo not given)	-3.0	0.552	18.6	1.0	4.9	0.0185	?	?	0.00709	0.0151	0.00941
Cc1ccc(/C=N/n2c(-c3cccnc3)n[nH]c2=S)o1	-12.8	1.61	.	-1.2	.	.	.	.	.	.	.
SMILES	Pf gamet viab	KCC2 mod	WT yeast gro inh	b-catenin transl	MT stabilizer	KCC2 sec1	KCC2 bumet counter	KCC2 secondary2	HEK counter1	KCC2 retest ouab	HEK counter2
Cc1[nH]n(-c2ccccc2)c(=O)c1/C=N/N(C)c1ccccc1	2.4	22*	-9.6	0.1	2.4	0.00668	0.0501*	0.0452*	0.0324*	0.0444*	0.0354*
COc1cccc(C(c2c(N)[nH]c(=S)[nH]c2=O)c2c(N)[nH]c(=S)[nH]c2=O)c1	7.9	-0.197	.	-0.3	.	.	.	.	.	.	.
c1ccc2c(c1)CC1(CCCC1)N=C2N1CCOCC1	22.2	0.242	.	0.2	.	.	.	.	.	.	.
Cc1ccc(-n2cc(-c3ccc([N+](=O)[O-])cc3)[nH]c2=S)c(C)c1	6.8	25.7*	-12.6	-0.7	7.7	?	0.099*	0.0771*	0.0864*	0.0805*	0.0547*
O=C(Cn1nnc2c(cnn2-c2ccc(F)cc2)c1=O)Nc1ccccc1C(F)(F)F	-13.0	-3.86*	-11.6	-0.1	1.5	0.00734	?	0.0326	0.00714	0.0169*	0.0102
O=[N+]([O-])c1ccccc1Sc1nccn1Cc1ccccc1	4.6	-4.18*	5.4	3.2	1.4	0.00678	0.0046	0.0326	?	0.0135*	0.0107
Cc1ccc2c(Cl)cc(Cl)c(OCC(=O)N(C(C)C)C(C)C)c2n1	.	4.03*	33.0	0.0	3.4	0.0161	0.014*	0.0284	0.0105*	0.0186	0.0118
Cc1ccc(OCCC(=O)OCC(=O)N2c3ccccc3CC2C)cc1 (stereo not given)	.	-5.12*	-0.9	-1.3	4.7	0.0077	0.00485	0.0246*	0.00724	0.0168*	0.00959
c1ccc(-c2cn(-c3ccccc3)c3ncnc(N4CCCCC4)c23)cc1	6.6	1.6	55.2	0.4	2.6	.	.	.	.	.	.
Cn1c(C(=O)OC(C(=O)NC2CCCC2)c2ccncc2)cc2sccc21 (stereo not given)	.	-5.18*	-0.2	2.7	2.8	0.00677	?	0.025*	0.0074	?	0.0101
